Assay results taken from ChEMBL document CHEMBL4400530, “Synthesis and structure-activity relationship studies of water-soluble β-cyclodextrin-glycyrrhetinic acid conjugates as potential anti-influenza virus agents” (Eur J Med Chem, 2019).
Activity calls are given as the source filed them. No cut-off for these calls is given here.

Experiments:
Influenza A virus = assay: Antiviral activity against Influenza A virus (A/WSN/33(H1N1)) infected in MDCK cells assessed as reduction in virus-induced cytopathic effect at 50 uM after 40 hrs by CellTiter-Glo assay; type: functional, organism-based; conditions: A/WSN/1933(H1N1)
Outline: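 MDCK cells seeded, grown overnight, then infected with A/WSN/33 (H1N1) at MOI 0.1 in DMEM with 1% FBS, 2 μg/mL TPCK-treated trypsin and test compound (final DMSO 1%). Compounds screened at a single 50 μM concentration. Incubation 40 h, then viability read by CellTiter-Glo luminescence. Oseltamivir positive control, DMSO negative control. Virus stock titres determined in MDCK cells by Reed and Muench.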

MDCK = assay: Cytotoxicity against MDCK cells assessed as effect on cell viability at 50 uM measured after 36 hrs by CellTiter-Glo assay; type: cell-based, Canis lupus familiaris; conditions: dog
Outline: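 MDCK cells (1 × 10⁴ per well) left to adhere 24 h at 37 °C, 5% CO₂. Medium then replaced with fresh medium containing compound at 50 μM, in triplicate. Controls received medium with 1% DMSO. Plates incubated 36 h at 37 °C, 5% CO₂, then viability read by CellTiter-Glo luminescence.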

| SMILES | Activity (Influenza A virus) | Activity (MDCK) |
| --- | --- | --- |
| CC1(C)[C@@H](O)CC[C@]2(C)[C@H]3C(=O)C=C4[C@@H]5C[C@@](C)(C(=O)NCc6cn(C[C@H]7O[C@@H]8O[C@H]9[C@H](O)[C@@H](O)[C@@H](O[C@H]%10[C@H](O)[C@@H](O)[C@@H](O[C@H]%11[C@H](O)[C@@H](O)[C@@H](O[C@H]%12[C@H](O)[C@@H](O)[C@@H](O[C@H]%13[C@H](O)[C@@H](O)[C@@H](O[C@H]%14[C@H](O)[C@@H](O)[C@@H](O[C@H]7[C@H](O)[C@H]8O)O[C@@H]%14CO)O[C@@H]%13CO)O[C@@H]%12CO)O[C@@H]%11CO)O[C@@H]%10CO)O[C@@H]9CO)nn6)CC[C@]5(C)CC[C@@]4(C)[C@]3(C)CC[C@@H]12 | Active | Non-Toxic |
| CC(=O)OC[C@H]1O[C@@H]2O[C@H]3[C@H](OC(C)=O)[C@@H](OC(C)=O)[C@@H](O[C@H]4[C@H](OC(C)=O)[C@@H](OC(C)=O)[C@@H](O[C@H]5[C@H](OC(C)=O)[C@@H](OC(C)=O)[C@@H](O[C@H]6[C@H](OC(C)=O)[C@@H](OC(C)=O)[C@@H](O[C@H]7[C@H](OC(C)=O)[C@@H](OC(C)=O)[C@@H](O[C@H]8[C@H](OC(C)=O)[C@@H](OC(C)=O)[C@@H](O[C@H]1[C@H](OC(C)=O)[C@H]2OC(C)=O)O[C@@H]8COC(C)=O)O[C@@H]7COC(C)=O)O[C@@H]6COC(C)=O)O[C@@H]5Cn1cc(CN2CCN(CCNC(=O)[C@@]5(C)CC[C@]6(C)CC[C@]7(C)C(=CC(=O)[C@@H]8[C@@]9(C)CC[C@H](O)C(C)(C)[C@@H]9CC[C@]87C)[C@@H]6C5)CC2)nn1)O[C@@H]4COC(C)=O)O[C@@H]3COC(C)=O | inactive | Non-Toxic |
| CC1(C)[C@@H](O)CC[C@]2(C)[C@H]3C(=O)C=C4[C@@H]5C[C@@](C)(C(=O)NCCOCCOCCOCCOCc6cn(C[C@H]7O[C@@H]8O[C@H]9[C@H](O)[C@@H](O)[C@@H](O[C@H]%10[C@H](O)[C@@H](O)[C@@H](O[C@H]%11[C@H](O)[C@@H](O)[C@@H](O[C@H]%12[C@H](O)[C@@H](O)[C@@H](O[C@H]%13[C@H](O)[C@@H](O)[C@@H](O[C@H]%14[C@H](O)[C@@H](O)[C@@H](O[C@H]7[C@H](O)[C@H]8O)O[C@@H]%14CO)O[C@@H]%13CO)O[C@@H]%12CO)O[C@@H]%11CO)O[C@@H]%10CO)O[C@@H]9CO)nn6)CC[C@]5(C)CC[C@@]4(C)[C@]3(C)CC[C@@H]12 | Active | Non-Toxic |
| CC(=O)OC[C@H]1O[C@@H]2O[C@H]3[C@H](OC(C)=O)[C@@H](OC(C)=O)[C@@H](O[C@H]4[C@H](OC(C)=O)[C@@H](OC(C)=O)[C@@H](O[C@H]5[C@H](OC(C)=O)[C@@H](OC(C)=O)[C@@H](O[C@H]6[C@H](OC(C)=O)[C@@H](OC(C)=O)[C@@H](O[C@H]7[C@H](OC(C)=O)[C@@H](OC(C)=O)[C@@H](O[C@H]8[C@H](OC(C)=O)[C@@H](OC(C)=O)[C@@H](O[C@H]1[C@H](OC(C)=O)[C@H]2OC(C)=O)O[C@@H]8COC(C)=O)O[C@@H]7COC(C)=O)O[C@@H]6COC(C)=O)O[C@@H]5Cn1cc(CNC(=O)[C@@]2(C)CC[C@]5(C)CC[C@]6(C)C(=CC(=O)[C@@H]7[C@@]8(C)CC[C@H](O)C(C)(C)[C@@H]8CC[C@]76C)[C@@H]5C2)nn1)O[C@@H]4COC(C)=O)O[C@@H]3COC(C)=O | Active | Non-Toxic |
| CC1(C)[C@@H](O)CC[C@]2(C)[C@H]3C(=O)C=C4[C@@H]5C[C@@](C)(C(=O)NCCOCc6cn(C[C@H]7O[C@@H]8O[C@H]9[C@H](O)[C@@H](O)[C@@H](O[C@H]%10[C@H](O)[C@@H](O)[C@@H](O[C@H]%11[C@H](O)[C@@H](O)[C@@H](O[C@H]%12[C@H](O)[C@@H](O)[C@@H](O[C@H]%13[C@H](O)[C@@H](O)[C@@H](O[C@H]%14[C@H](O)[C@@H](O)[C@@H](O[C@H]7[C@H](O)[C@H]8O)O[C@@H]%14CO)O[C@@H]%13CO)O[C@@H]%12CO)O[C@@H]%11CO)O[C@@H]%10CO)O[C@@H]9CO)nn6)CC[C@]5(C)CC[C@@]4(C)[C@]3(C)CC[C@@H]12 | Active | Non-Toxic |
